# Assay outcomes deposited in PubChem by several laboratories.
# JMJD2C inh = inhibitors of human GASC-1 (JMJD2C) demethylase; Q9H3R0; GST-JMJD2C(1-420) H3K9me3 demethylation, DELFIA europium; inhibition, % at 2.35 µM; 330,000 tested, 0.069% active; AID 2099;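 active = more than half of a compound's replicate wells show inhibition beyond 50%, single wells judged on their own value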;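 note: signal counts dimethyl H3K9 product captured on neutravidin plate; 0% = median of DMSO wells and 100% = 0.3 times that DMSO median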
# Target sequence (Q9H3R0 1-420 limits assumed): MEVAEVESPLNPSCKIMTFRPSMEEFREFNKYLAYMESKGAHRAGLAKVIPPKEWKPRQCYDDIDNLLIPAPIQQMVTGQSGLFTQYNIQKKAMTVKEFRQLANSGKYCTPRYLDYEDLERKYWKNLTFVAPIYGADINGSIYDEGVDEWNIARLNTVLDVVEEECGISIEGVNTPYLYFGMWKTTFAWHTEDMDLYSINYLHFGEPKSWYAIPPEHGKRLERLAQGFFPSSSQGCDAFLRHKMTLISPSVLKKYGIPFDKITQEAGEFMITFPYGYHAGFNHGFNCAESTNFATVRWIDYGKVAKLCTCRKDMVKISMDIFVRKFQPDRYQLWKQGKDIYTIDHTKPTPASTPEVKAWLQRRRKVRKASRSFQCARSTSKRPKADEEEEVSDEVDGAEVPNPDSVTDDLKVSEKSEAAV
# UBC9 SUMO inh = blocks human SUMOylation mediated by UBC9 | P63279 | inhibition, % at 35 µM | HTRF SUMOylation assay, SAE1/SAE2 + UBC9, in vitro | 290,000 tested, 0.36% active; in the data active = inhibition above about 50%, passing the limit was not always enough
# PAD4 inh = blocks human protein arginine deiminase 4; AID 485272; inhibition, % at 6.36 µM; Q9UM07; 330,000 tested, 0.41% active; recombinant PAD4, RCA probe fluorescence polarization;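 active = percent inhibition above a cutoff equal to the mean of all tested compounds plus 3 SD, cut at about 15% in these data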;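 note: 0% = PAD4 with RCA probe and DMSO and 100% = probe without PAD4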
# GSTO1 counter = GSTO1 inhibition, counter-screen for RBBP9 inhibitors; inhibition, % at 5.96 µM; AID 1974; 300,000 tested, 1.1% active; recombinant GSTO1, activity-based probe fluorescence polarization;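 active = inhibition above the campaign mean inhibition plus 3 SD, cut at about 35% in these data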;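 note: 0% = GSTO1-1 with DMSO and 100% = wells lacking GSTO1-1 enzyme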
# Apaf1 inhib = blocks human Apaf-1 apoptosome activity | reconstituted apoptosome caspase-3 activity, DEVD-Rh110 fluorescence | inhibition, % at 20 µM | 330,000 tested, 0.71% active | AID 489030; active = inhibition of at least 40% at 20 µM;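 note: plate controls were DMSO wells for no effect and DEVD-CHO caspase inhibitor wells for full effect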
#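 Material: reconstituted apoptosome with Apaf-1, cytochrome c, caspase-9, procaspase-3, dATP. Technique: Rh110 fluorescence intensity. Buffer or medium: pH 7.5 Hepes buffer with CHAPS, BSA, DTT. Times: 30 min plus 50 min, RT.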
# TDP2 absorb = blocks human TDP2 phosphodiesterase activity | O95551 | recombinant TDP2, T5PNP hydrolysis, p-nitrophenol absorbance 415 nm | inhibition, % at 12.8 µM | 370,000 tested, 0.34% active;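 active = inhibition above the mean of all tested compounds plus 3 SD, set per campaign, cut at about 25% in these data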;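 note: 0% = DMSO with enzyme and 100% = buffer with substrate but no TDP2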
#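 Assay system: recombinant human TDP2 / Reagent: T5PNP substrate at 5 mM, a TopII-DNA adduct mimic / Measured by: epi absorbance from released p-nitrophenol / Evaluation: % inhibition relative to enzyme-containing and enzyme-free wells / Control set: enzyme-free and DMSO wells / Replicates: each compound tested once, singlicate / Schedule: enzyme reaction with compound for 2 h at 37 °C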
# GSTO1 confirm = confirmation of human GSTO1 inhibitors; shares compounds with GSTO1 counter; 2,400 tested, 54% active; recombinant GSTO1, probe fluorescence polarization; inhibition, % at 5.96 µM;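 active = inhibition above the primary screen's cutoff, its mean inhibition plus 3 SD, cut at about 35% in these data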;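 note: loss of polarization as inhibitors block binding of rhodamine sulfonate ester activity probe; 0% = GSTO1 with DMSO and 100% = wells lacking GSTO1 enzyme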
# Active calls of the source: *; . = no result given. A selection: hits, their analogues and other compounds. The true share with any hit is near 1.6%.
SMILES,JMJD2C inh,UBC9 SUMO inh,PAD4 inh,GSTO1 counter,Apaf1 inhib,TDP2 absorb,others
CC[n+]1ccc(C[n+]2ccccc2)c2ccccc21,6.8,12.2,-7.7,49.1*,.,10.5,GSTO1 confirm=7.4
O=c1c(-c2ccc([N+](=O)[O-])cc2)coc2c(O)c(O)ccc12,-5.2,-0.2,2.7,53.4*,-1.6,-10.4,GSTO1 confirm=25.4
CC(=O)c1cccc(Oc2cc(NN3CCCCC3)c([N+](=O)[O-])cc2[N+](=O)[O-])c1,1.7,7.7,6.2,44.2*,17.8,9.0,GSTO1 confirm=28.9
CC1=C(C)/C(=N\OS(=O)(=O)c2ccc(C)cc2)C=CC1=O,15.7,11.1,-1.0,44.5*,.,-4.5,GSTO1 confirm=7.0
CCOC(=O)Cn1cc(CN2CCS(=O)(=O)N(Cc3ccc(F)cc3)C(C(=O)OC)C2)nn1 (stereo not drawn),.,.,.,.,.,-0.6,
O=C(CSc1nnc(-c2ccncc2)n1-c1ccccc1)Nc1cccc2ccccc12,.,.,.,.,.,-2.0,
C=CCN=c1scc(C)n1/N=C/c1ccc(O)c(O)c1,4.0,-7.9,-3.6,95.5*,7.3,-6.5,GSTO1 confirm=8.6
CS(=O)(=O)N1CCC(C(=O)Nc2ccccc2F)CC1,-3.3,10.4,-2.9,2.8,-10.3,1.2,
O=C1C=C(O)c2c(O)cccc2C1=O,.,52.0,1.8,37.5*,19.7,.,GSTO1 confirm=32.4
O=C(NCCNc1ccc([N+](=O)[O-])cc1C(F)(F)F)c1cccc(F)c1,-1.6,-9.2,-6.0,7.7,-7.9,-4.8,
CNc1ccc(Br)cc(C(=O)/C=C/c2cc(OC)ccc2OC)c1=O,3.6,39.1,-1.4,40.0*,26.8,-2.0,GSTO1 confirm=13.3
CNCc1ccccc1Sc1cc(O)ccc1O,.,15.9,-1.8,89.1*,21.5,13.0,GSTO1 confirm=55.5*
CC1(C(=O)NC2CCCCC2)CCC(=O)N1Cc1cccnc1 (stereo not drawn),2.2,-11.7,0.9,51.7*,5.2,-3.7,GSTO1 confirm=4.7
O=C(NC1CCCC1)C(c1ccc(N2CCOCC2)cc1)N(Cc1ccco1)C(=O)c1ccco1 (stereo not drawn),2.5,-10.1,-5.7,-6.6,5.2,-8.8,
Cc1ccc(S(=O)(=O)Nc2c(O)ccc3ccccc23)cc1,-3.1,.,-12.8,23.3,7.9,.,
COc1ccc(NS(=O)(=O)c2cccc(C(=O)NNC(=O)c3ccccc3O)c2)cc1,5.5,.,2.9,46.9*,15.8,-8.8,GSTO1 confirm=9.1
COc1cccc(O)c1CN1CCC(C(=O)Nc2ccc(Oc3cccnc3)cc2)CC1,1.9,-1.2,2.6,0.2,16.0,-6.6,
CCOc1cccc(CNc2ccc(O)cc2)c1OCc1ccc(Cl)cc1Cl,12.0,71.7,-3.3,78.1*,22.5,-2.8,GSTO1 confirm=9.6
O=C(CNC(=O)c1ccccc1)N/N=C/C=C/c1ccccc1,-20.2,0.9,1.4,3.8,1.9,-1.0,
CC1(C)CC(=O)C(C=NCCc2ccc(S(N)(=O)=O)cc2)=C(O)C1,6.5,8.1,-2.7,40.6*,3.8,-1.8,GSTO1 confirm=5.1
O=C(O)Cc1cc(I)c(Oc2ccc(O)c(I)c2)c(I)c1,-7.7,30.9,-6.9,62.2*,28.0,.,GSTO1 confirm=56.5*
Cc1cccc(NS(=O)(=O)c2cccc3nsnc23)c1,55.9*,-6.8,-1.0,-2.0,4.8,1.8,
C=Cc1ccc(N=Cc2c(O)ccc3ccccc23)cc1,6.2,16.4,-14.2,29.6,19.5,-19.3,
C1=CC2=NC34CCCCC3CC3=C(CCCC3)N4C2=CC1=NC1CCCCC1 (stereo not drawn),12.5,.,6.5,76.3*,36.7,.,GSTO1 confirm=8.3
COC(=O)[C@]12C[C@H](CC(=O)N3CCC(c4ccccc4)CC3)C(=O)N(Cc3ccco3)C1=C[C@H](C1CCCC1)O[C@@H]2C,.,.,.,.,.,-5.0,
Cc1cc(-c2ccccc2C(=O)O)on1,-11.4,16.1,4.9,-4.9,6.8,2.1,
Cc1cc(/C=C2\SC(=S)NC2=O)c(C)n1C1CC1,10.6,-12.1,-4.6,39.9*,-3.4,6.5,GSTO1 confirm=51.3*
CC1(C)CC(=O)C(C=Nc2ccc(O)cc2)=C(O)C1,3.7,-2.7,-0.5,38.2*,-0.8,2.2,GSTO1 confirm=4.3
